# Compound activity (PubChem BioAssay)
# TROY signal inh – blocks TROY-dependent signaling in reporter cells; Q293 LMP1-TROYcd NF-kB luciferase reporter, 4 h; AID 1347056; 360,000 compounds, 0.98% hits; inhibition, % at 10 µM;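 active means compounds whose plate-normalised and pattern-corrected inhibition of the luciferase reporter signal at the single screening dose is 50% or more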
# EWS-Fli block – EWS/Fli transcriptional activity inhibition. A673 NR0B1-luciferase reporter, viability-normalised. inhibition, % at 12.6 µM. 350,000 compounds, 0.67% hits;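 active means mean inhibition of at least 50% after viability correction, with every replicate also passing that limit; inconclusive means mean reaches 50% but only one of two replicates passes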;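 further: firefly luciferase signal divided by Alamar Blue viability fluorescence both relative to DMSO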
# LGR2 antag – Drosophila LGR2 receptor signaling inhibition. 380,000 compounds, 0.35% hits. inhibition, % at 9.99 µM. HEK293 LGR2, CRE-luciferase, bursicon-stimulated, 4 h. AID 720647;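 active means drop in luminescence signal, shown as inhibition above about 50% in the replicate tests, limit read from the data, passing the limit was not always enough; inconclusive means probably only some replicates passing the limit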;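 further: agonist challenge used bursicon conditioned medium at about half maximal strength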
# Xi reactivation – reactivates the inactive X chromosome in mouse fibroblasts; XiGFP mouse fibroblasts, % GFP-positive cells imaging, 3 d; cells co-treated with 5-aza-dC sensitizer; scaled so ellipticine positive control = 100%; activation, % at 7.58 µM; 360,000 compounds, 0.055% hits; AID 743238;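 active means mean normalized replicate activation at least 10% and every replicate at or above 10%; inconclusive means only one of the two criteria met; inactive means mean below 10% and not all replicates reach 10%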
#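 System: SV40-immortalized XiGFP fibroblast cells, line 68-5-11 / Incubation: 3-day compound exposure, then 15 min fixation at room temperature / Compound: single concentration per compound, delivered by pin transfer / Buffer or medium: DMEM plus 5-aza-dC sensitizer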
# FN deposition inh – fibronectin deposition inhibition | AH1F fibroblasts, Alexa488-fibronectin deposition fluorescence, overnight | inhibition, % at 12.6 µM | 350,000 compounds, 0.086% hits | AID 743247;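 active means mean inhibition across replicates of 30% or more, regardless of how many single replicates reach that level; inconclusive means mean under 30% yet at least half of replicates reach 30%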
#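 material = AH1F fibroblast monolayer depositing Alexa488-labelled fibronectin into matrix | amount = 10000 AH1F cells/well | buffer or medium = DMEM plus 2% serum, read in PBS | incubation = 1 h cell adhesion before compound, then overnight fibronectin incubation | detection = fluorescence at 485 nm excitation, 525 nm emission | evaluation = percent inhibition as loss of matrix-bound fibronectin fluorescence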
# TWEAK-Fn14 inh – inhibitors of TWEAK-Fn14 interaction signaling; inhibition, % at 10 µM; TWEAK-stimulated Fn14 reporter cells, luciferase luminescence, 8 h; 360,000 compounds, 2% hits; in the data active means inhibition above about 50%
# Numbers stand for hits; - = inactive; ? = inconclusive; . = no result shown. In the library only some 2.3% were active in any assay of this set; here they are far more common.
SMILES,TROY signal inh,EWS-Fli block,LGR2 antag,Xi reactivation,FN deposition inh,TWEAK-Fn14 inh
Cc1ccc(C(=O)c2cccc(N)c2)cc1C,-,?,-,-,-,52
COc1ccc2c3c(n(C)c2c1)[C@@H](CO)N(C(=O)Nc1ccccc1F)CC31CCN(C(C)=O)CC1,.,-,-,-,.,.
Cc1ccc(NS(=O)(=O)c2ccc(-c3cnc(C4CC4)o3)cc2)cc1,-,-,-,-,-,-
O=[N+]([O-])c1ccc(Sc2ncccn2)c([N+](=O)[O-])c1,-,-,.,-,-,54
O=S(=O)(Nc1c(O)ccc2ccccc12)c1ccc(F)cc1,54,-,.,-,-,-
C=CCn1cc(/C=N/Nc2nc3ccccc3[nH]2)c2ccccc21,-,-,-,-,-,53
CN(C(=O)CSc1cccc[n+]1[O-])c1ccccc1,-,-,-,-,-,-
O=C(Nc1nc2cc3c(cc2s1)OCCO3)c1ccncc1,-,-,-,-,.,-
COc1ccc(-c2nc3ccccc3n2Cc2ccccc2)cc1,-,.,-,.,.,-
O=C1/C(=C/c2ccc(N3CCOCC3)o2)SC(=Nc2ccccc2)N1CCc1c[nH]c2ccccc12,-,.,.,.,.,90
O=S(=O)(Nc1c(O)ccc2ccccc12)c1ccccc1,-,-,-,-,-,-
NC(=O)COC(=O)c1c2c(nc3ccccc13)CCCCC2,55,-,-,-,-,-
COc1ccc(NC(C)=O)cc1NC(C)C(=O)Nc1ccc(F)cc1 (stereo unspecified),-,.,.,.,-,-
O=C(O)C1CCCCC1C(=O)Nc1ccc2c(c1)OCCO2 (stereo unspecified),69,.,.,.,.,83
O=C(C[C@H]1CC[C@@H]2[C@H](COC[C@H](O)CN2Cc2nccs2)O1)NCc1ccc(F)cc1,.,-,-,-,-,.
O=C(O)c1ccccc1C(=O)Nc1ccc(Oc2ccccc2)cc1,-,-,-,-,-,58
Cc1sc2ncnc(NCC3COc4ccccc4O3)c2c1C (stereo unspecified),-,.,-,-,-,57
CN(C)S(=O)(=O)N1CCC(Oc2cccc(C(=O)NCCC3=CCCCC3)c2)CC1,-,-,-,-,-,50
Cc1cc(/C=C2\SC(=S)N(C)C2=O)c(C)n1-c1ccc(O)cc1,82,75,64,-,-,104
COC(=O)c1ccc2nc(-c3ccc(Cl)cc3)c(Cc3ccc(OC)cc3C)n2c1,51,-,-,-,-,81
CCCCc1ccc(Nc2nc(CCC)cc(=O)[nH]2)cc1,-,.,.,.,.,-
O=C1c2sc3nc4ccccc4n3c2C(=O)N1c1ccccc1Cl,.,.,.,.,.,-
COc1ccc(S(=O)(=O)Nc2ccc3c(c2)C(=O)N([C@@H](C)CO)C[C@@H](C)[C@@H](CN(C)C(=O)C2CCCCC2)OCCCC[C@H](C)O3)cc1,.,-,-,-,.,.
O=c1cc(-c2ccccc2Cl)oc2cc(O)cc(O)c12,-,-,-,-,-,-
S=C(NCCc1ccccc1)Nc1cccc2cnccc12,-,-,-,-,-,-
SMILES,TROY signal inh,EWS-Fli block,LGR2 antag,Xi reactivation,FN deposition inh,TWEAK-Fn14 inh
COc1cc(/C=C2\SC(=Nc3ccccc3)N(CCc3c[nH]c4ccccc34)C2=O)ccc1OC(C)C(=O)O (stereo unspecified),59,.,-,.,-,-
O=c1c2ccccc2nc2ccc(NCc3ccco3)nn12,-,.,.,.,.,-
COc1cccc(OC)c1OC(=O)C1CC(=O)N(c2ccc3c(c2)OCCO3)C1 (stereo unspecified),-,-,-,-,-,68
COc1cccc(C2=NO[C@@H]3C(=O)N(c4ccc5c(c4)OCCO5)C(=O)[C@H]23)c1OC,69,.,.,.,-,77
Cc1cc(C(=O)CSc2ccc(Cl)cc2)cc(C)c1OC(=S)N(C)C,80,.,.,.,.,-
O=C(NCC(c1ccco1)N1CCCC1)c1ccccc1F (stereo unspecified),57,.,-,.,.,53
CC(=O)N(Cc1ccc(F)cc1)C1=C(NCCc2ccccc2)C(=O)c2ccccc2C1=O,66,.,.,.,42,82
O=C(Nc1nc2cc3c(cc2s1)OCO3)C1=COCCO1,70,80,.,-,-,101
CCC(=O)Nc1ccc2c(c1)OC[C@H](C)N(CCc1ccccc1)C[C@H](C)[C@H](OC)CN(C)C2=O,.,-,-,-,-,.
Cc1ccc(N(Cc2cc(=O)[nH]c3ccccc23)C(=O)CCl)c(C)c1,-,67,-,-,-,63
C[C@H](CO)N1C[C@H](C)[C@H](CN(C)C(=O)Nc2ccc(C(F)(F)F)cc2)Oc2ccc(NS(=O)(=O)c3ccc(F)cc3)cc2CC1=O,.,-,-,-,.,.
C[C@H](CO)N1C[C@H](C)[C@H](CN(C)C(=O)NC2CCCCC2)Oc2c(NC(=O)C3CCCCC3)cccc2C1=O,.,-,-,-,.,.
O=C(Cc1ccccc1)N1C[C@H]2[C@@H](c3ccccc31)[C@H](CO)N2C(=O)C1CCCC1,.,-,-,-,-,.
COc1ccc(NC(=O)c2sc3ncnc(N4CCN(c5ccccn5)CC4)c3c2C)cc1Cl,-,-,-,-,-,76
CCCC(=O)Nc1ccc2c(c1)OC[C@H](C)N(C(=O)CC1CC1)C[C@@H](C)[C@H](OC)CN(C)C2=O,.,-,-,-,-,.
C/C(=N\NC(=O)c1ccc(-c2ccccc2)cc1)C1C(=O)c2ccccc2C1=O,56.4,-,-,-,-,-
COc1cccc(NC(=O)Nc2ccc3nsnc3c2)c1,-,-,-,.,.,-
O=c1c2ccccc2cnn1-c1ccc2ccccc2c1,-,.,-,.,-,55
CC1CC(C)(C)NC(=S)N1CCCC(=O)Nc1ccc(Cl)cc1 (stereo unspecified),-,-,-,-,-,-
O=C(CCN1CCCCC1)N[C@H]1CC[C@@H](CC(=O)N2CCC(Cc3ccccc3)CC2)O[C@@H]1CO,.,-,-,-,-,.
CCCc1cc(=O)[nH]c(Nc2ccc3c(c2)OCCO3)n1,-,-,-,-,-,58
CCOC(=O)c1c(N)c2cc([N+](=O)[O-])ccc2n1C,-,-,-,-,-,-
CCOC(=O)c1sc(N(Cc2ccccc2)C(=O)COC(=O)c2ccc(O)cc2)nc1C,-,.,-,-,-,71
CCC(C)(C)NC(=O)CN(C(=O)CCC(=O)Nc1nccs1)c1ccc2c(c1)OCCO2,52.4,-,-,-,-,64.1
C[C@@H]1CN([C@H](C)CO)C(=O)Cc2cc(NC(=O)NC3CCCCC3)ccc2O[C@H]1CN(C)Cc1ccc(Oc2ccccc2)cc1,.,-,-,-,-,.
Cc1ccc(-c2nnc(N3CCN(c4ccccn4)CC3)c3ccccc23)cc1,54.2,.,.,.,.,-
C[C@H](CO)N1C[C@H](C)[C@H](CN(C)C(=O)Nc2ccc(F)cc2)Oc2ccc(N(C)C)cc2CC1=O,.,-,-,-,.,.
COc1ccc(NC(=O)c2cccc(Oc3ccc([N+](=O)[O-])cc3Cl)c2)cc1,-,-,-,-,-,59
